PostGolgi yeast: phenotypic screen on post-Golgi transport, primary screen; post-Golgi transport phenotypic cell assay; inhibition, % at 10 µM; 98,000 compounds, 0.9% hits;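 also: yeast cells grown in 1536-well plates; yeast grown about 18 h at 30C before absorbance read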
BB579 growth dn: growth inhibitors of yeast BB579 in restrictive medium, primary screen, yeast lifespan-shortening project, S. cerevisiae; inhibition, % at 10 µM; OD615, 48 h; AID 804, 2007; 140,000 compounds, 0.51% hits;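 active = inhibition above a set limit, 3 SD over the mean compound inhibition, cut at about 44% in these data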
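Test system: S. cerevisiae DeaD strain BB579 yeast; Medium: restrictive CSMM-D medium; Compound: one dose, 10 µM compound with 0.25% DMSO; Incubation: 4 h cell preincubation, 48 h compound exposure, 30 °C humidified; Signal: OD at 615 nm; Benchmarks: amphotericin B at 10 µg/mL as positive control.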
Yeast lifespan up: compounds extending yeast replicative lifespan, primary screen, S. cerevisiae, OD615; S. cerevisiae growth with nicotinamide; deaD strain in restrictive glucose medium; inhibition of the nicotinamide effect, % at 10 µM; 130,000 compounds, 0.68% hits;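 active = inhibition above a set limit, placed 3 SD over the median of all compounds, cut at about 26% in these data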
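Assay system: engineered S. cerevisiae DeaD replicative-lifespan strain, galactose-grown log-phase cells; medium: restrictive CSMM-D dextrose medium; also added: nicotinamide, 1.5 mM, co-present with compound; schedule: 48 h compound exposure at 30 °C, humidified; detection: absorbance at 615 nm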
PostGolgi ctrl: growth inhibition of yeast control strain, primary screen, counter-screen for post-Golgi transport modulator project; efflux-deficient yeast background strain, growth absorbance A615, 16 h; inhibition, % at 10 µM; 98,000 compounds, 5% hits; AID 738, 2007
Hits are given with their value; . = inactive; / = no result given. This is one part of a sample in which hits are shown more often than they occur. Rule as the data show it, unless noted: active = inhibition above about 30%; inactive = the rest.

SMILES	PostGolgi yeast	BB579 growth dn	Yeast lifespan up	PostGolgi ctrl
C(=N\n1cnnc1)/c1nc2ccccc2[nH]1	.	.	.	.
CCCc1nc(-c2cc3ccc(C)cc3[nH]c2=O)no1	.	.	.	.
CCOc1ccc(NC(=O)N2CCC(c3ccc(C)cc3)C2)cc1 (configuration not stated)	.	.	.	36
COc1cc2c(cc1OC)CN(C(=O)CCCN1C(=O)c3ccccc3C1=O)CC2	.	.	.	.
CCOC(=O)c1c(NS(C)(=O)=O)sc2c1CCC(C)C2 (configuration not stated)	.	.	.	31.6
Oc1ccc(Nc2nc(N3CCCC3)c3ccccc3n2)cc1	.	.	.	.
COc1ccc(C2(C(=O)NCCCN3CCOCC3)CCOCC2)cc1	.	.	.	.
c1ccc(COc2ccc(-c3csnn3)cc2)cc1	.	.	.	.
O=C(NC(NNc1ccc([N+](=O)[O-])cc1)(C(F)(F)F)C(F)(F)F)c1ccc(Cl)cc1	.	.	.	58
COc1ccc(-c2cc(-c3c(O)c(OC)c4occc4c3OC)[nH]n2)cc1	.	.	.	56
CCOC(=O)c1cccnc1NC(=O)c1ccccc1	/	.	.	/
O=C(NNC(=O)C(c1ccccc1)c1ccccc1)c1ccccn1	/	.	29	/
CC(C)(C)c1ccc(-c2nnc(SCCN3C(=O)c4ccccc4C3=O)o2)cc1	.	.	.	33
O=S(=O)(Nc1nc2ccccc2s1)c1ccc(Cl)s1	.	.	.	31
COc1cc(-c2nnc3sc(C4CCCCC4)nn23)cc(OC)c1OC	.	.	.	.
CC1CCCCC1NC(=O)c1ccc(N2CCCC2=O)cc1 (configuration not stated)	.	.	.	33
Cc1ccc(-c2nnn(CC(=O)N3CCN(c4ccccc4)CC3)n2)o1	.	.	.	.
CC(C)N(CCc1ccncc1)C(=O)Nc1ccc(Cl)c(Cl)c1	91.1	.	.	90.3
O=C1OC(c2ccc3c(c2)OCO3)N(C(=O)c2ccc(Cl)c(Cl)c2)c2ccccc21 (configuration not stated)	.	.	.	30
CC1CCCCN1c1ncnc2ccccc12 (configuration not stated)	.	.	.	.
CCn1c(CSc2nnc(C)n2-c2ccccc2)nc2cc(S(=O)(=O)N(C)C)ccc21	.	.	.	.
Cc1cc(C(=O)OCC(=O)N2CCN(c3ccccc3)CC2)c2ccccc2n1	.	.	.	.
Cc1cc2c(c(N)n1)c(=O)oc1ccccc12	.	.	.	.
O=C1CC(N2CCN(c3nc4ccccc4s3)CC2)C(=O)N1Cc1cccs1 (configuration not stated)	92.5	98.4	.	101.8
O=c1c2ccccc2nc(-c2ccc(Br)cc2)n1Cc1ccccc1	.	.	.	52
SMILES	PostGolgi yeast	BB579 growth dn	Yeast lifespan up	PostGolgi ctrl
Cc1cc(C(=O)Nc2c(C)nn(Cc3c(Cl)cccc3Cl)c2C)no1	.	.	.	32.5
CCCn1c(=O)c(C(=O)NNS(=O)(=O)c2ccc(C)cc2)c(O)c2ccccc21	/	.	.	/
CCN1CCN(c2nc(-c3ccccc3)nc3ccccc23)CC1	/	.	.	/
COc1ccc2c(c1)c1ncn(CCc3ccccc3)c(=O)c1n2C	.	.	.	39.2
COc1ccccc1-c1cc(C(=O)N2CCN(c3ccccc3OC)CC2)no1	.	.	.	38
Cc1cc(C)n(-c2cc(N3CCOCC3)nc(-c3ccccc3)n2)n1	.	.	.	42
Cc1ccc(Nc2nnc(SC3CCOC3=O)s2)c(C)c1 (configuration not stated)	/	.	.	/
CC(C)N(Cc1nc(-c2ccccc2)no1)C(=O)CN(C)S(=O)(=O)c1ccc(Br)cc1	.	.	.	62
O=C(CSc1nnnn1-c1cccc(F)c1)Nc1nc2ccccc2s1	/	.	/	/
CC(C)SC1=NC(C)(C)C=C(/C=C/c2c(Cl)cccc2Cl)N1	.	.	.	74
CN(C(=O)n1cnc2ccccc21)c1ccccc1	/	.	.	/
c1ccc2c(N3CCOCC3)nc(-c3ccncc3)nc2c1	.	.	.	.
CC(C)(C)C(=O)/C=c1\[nH]c(=O)/c(=C\c2ccc(C#N)cc2)s1	.	.	.	.
N#CC(C#N)=Cc1cc2ccccc2nc1N1CCCCC1	/	.	36	/
O=C(Oc1ccc(=O)n(-c2ccccc2)n1)c1ccccc1	.	.	35.9	.
CC(Cc1ccccc1)C(=O)N[C@@H](CO)Cc1ccccc1 (some centres not stated)	/	.	.	/
O=c1c2ccccc2cnn1-c1ccc(Cl)cc1	.	.	.	.
O=c1c(-c2nnc(SCc3ccc(Cl)cc3Cl)o2)cccn1Cc1ccccc1	.	.	.	66
Cc1c(-c2nc(N)nc(Nc3ccc(F)cc3)n2)oc2ccccc12	.	.	.	40
COc1cccc(-c2nc(NC(C)C)c3ccccc3n2)c1O	.	.	.	75.3
COc1ccc(C2=Nc3ccccc3OC2)cc1	.	.	.	.
COC(=O)c1ccccc1OCCCOc1ccc(C=O)cc1OC	.	.	.	.
Clc1ccc(CSc2nnc(CNc3cccc(Cl)c3)o2)cc1	.	.	.	45
CCN(CC1COc2ccccc2O1)C(=S)Nc1ccc(F)cc1 (configuration not stated)	/	.	.	/
COc1ccc(NS(=O)(=O)c2ccc3nc(COc4ccc(C#N)cc4)[nH]c3c2)cc1	/	.	.	/
SMILES	PostGolgi yeast	BB579 growth dn	Yeast lifespan up	PostGolgi ctrl
CC[n+]1c(/C=C2\C=C(C)CC(C)(C)C2)sc2ccccc21	.	.	40	.
COC(/C=C/Nc1ccc(OC)cc1)=C(C#N)C#N	.	.	.	31
CCOC(=O)N1CCC(N2Cc3cccc(C(=O)Nc4ccc(OC)c(OC)c4)c3C2=O)CC1	.	.	.	37
COC(=O)c1ccccc1NC(=O)c1cnn2c(C(F)F)cc(C3CC3)nc12	.	.	.	43
COc1ccc(NS(=O)(=O)c2cccc3cccnc23)cc1	/	.	/	/
CC(=O)c1cccc(NC(=O)C2CCN(S(=O)(=O)c3ccccc3)CC2)c1	.	.	.	33.5
CCc1ccc2c(c1)C1(NN=C(c3cccc4ccccc34)S1)C(=O)N2 (configuration not stated)	/	66.0	/	/
CC(C)N(Cc1nc(-c2ccc(Cl)cc2)no1)C(=O)CCCN1C(=O)c2ccccc2C1=O	.	.	.	40
O=C(CCS(=O)(=O)c1cccc2nsnc12)NCc1ccccc1Cl	.	.	.	.
Nc1nc(SCc2ccc(Cl)cc2)ns1	.	.	.	44
Cc1[nH]nc2c1C(c1ccsc1C)C(C#N)=C(N)O2 (configuration not stated)	.	.	.	.
O=C1c2ccccc2C(Nc2ccc(Cl)cn2)N1Cc1ccccc1 (configuration not stated)	.	.	.	58
Cc1cccc(/C(N)=N/OC(=O)c2cccs2)c1	.	.	.	.
CCNc1nnc(-c2ccc(C)cc2)o1	.	.	.	.

Bioassay records deposited in PubChem by SRMLSC.
